Measured values published in the EternaBench riboswitch data.

Test system: MS2 coat protein
Test: apparent Kd, MS2 coat protein; higher = weaker binding; RNA-MaP array; FMN 200 µM where present
Outline: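 Binding was read on Illumina sequencing-chip clusters where stalled E. coli RNA polymerase had transcribed each design. A titration of SNAP-549-labelled MS2 coat protein began at 0.7 or 1.5 nM and doubled to 3 µM, once without ligand and once with constant ligand, in 100 mM Tris-HCl pH 7.5, 80 mM KCl, 4 mM MgCl2, BSA, DTT, yeast tRNA and Tween-20. The apparent Kd is the median of filtered per-cluster binding-curve fits, based on green signal normalised to red-channel RNA signal and control-cluster median Fmax.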

[1] = designed as: ON switch for flavin mononucleotide, no ligand
[2] = ligand present: flavin mononucleotide, designed as: ON switch for flavin mononucleotide
[3] = designed as: OFF switch for flavin mononucleotide, no ligand
[4] = ligand present: flavin mononucleotide, designed as: OFF switch for flavin mononucleotide

Row | Sequence | apparent Kd [1] [nM] | apparent Kd [2] [nM] | apparent Kd [3] [nM] | apparent Kd [4] [nM]
1 | UGGCUGAGUCGAGGAUAUGAUCUUCAUAUAUAUACAUGAGGAUCACCCAUGUAUAAUUACAUGGAUCAGAAGGCGACUCAGCCU | 29.4 | 9.47 | – | –
2 | CCUGGAUCAUGAGGAUAUGGUACCUUAUUGGUACCAGAAGGCAUGUCUCUUGACAUGAGGAUCACCCAUGUAAUAAAUUCCAGG | 841 | 114 | – | –
3 | ACCAUUUACUAAUUAUCUAUACAUGAGGAUCACCCAUGUUAAGAGGAUAUCAUCGUGAAACGCGAUGAGAAGGCUUAGCAUUCG | – | – | 55.2 | 172
4 | GAAUAUUCGUGGUACAUGAGGAUCACCCAUGUGUCUUUACAUGAGGAUAUGGAUUCUAAUUGGAUCCAGAAGGCAUGAAUAUUC | 75.5 | 31.2 | – | –
5 | UGUAUGGACAGAGGAUAUGCCGAUAGGAUUUACUAUCGAAGAAUCCUCACAUGAGGAUCACCCAUGUAGAAGGCUGUCCAUACU | – | – | 8.14 | 38.4
6 | UGAGCGCACGAGAAGGGCGGGUUCACGGGCUCCUGACGAGACAUGAGGAUCACCCAUGUAACCACGCAGGAUAUCGACCGGAUC | – | – | 20.9 | 141
7 | GGUGCGUAUGUGAGGAUAUGCUGGUCCUUGGAUCGGCAGAAGGCACAUGAGGAUCACCCAUGUGGUGUCGUACA | – | – | 411 | 34.7
8 | GUGCCUUGGUAGAAGGCCCAAUGCAAAGCAUAGGGAGGAUAUACAUAUAAUAAAUAAACAUGAGGAUCACCCAUGUGGCACAAA | 10.8 | 10.4 | – | –
9 | UAAAGCUCCGAGAAGGUAUGCGUACAUGAGGAUCACCCAUGUCAAAGCAUAAGGAUAUCGUGUGCGUGCGUCGAAUGUAGGAAA | 10.2 | 5.55 | – | –
10 | UUUACAUGAGGAUCACCCAUGUUUAGAAAGAUUAAUUUAAGUGAGGAUAUACAUAAUAAUAAAUUGUAGAAGGCACUGGGUACA | 19.3 | 20.6 | – | –
11 | AAAUUUAACGAAGGAUAUGGUUACAUGAGGAUCACCCAUGUGUGCCUUGUGAUCUUGUUUAAGUUCCAGAAGGUCGUAUACAUA | – | – | 41.7 | 183
12 | AUAAAGCGAGGAUAUACAUGAGGAUCACCCAUGUGGCAGCCAGGUAGGAGUGACGUCGGUAGAAGGCGCACCCU | – | – | 31.9 | 35.6
13 | CAGACACAUGAGGAUCACCCAUGUGAGGAUAUGCGUACGUUGUCCGUAGGCGACGUGCGCAGAAGGCGCAUUGG | – | – | 110 | 252
14 | AAAAACAGAGGAUAUACAAAAUGAUGACGAAAGUCAUCAAAACAUGAGGAUCACCCAUGUAGAAGGCUGAAAAA | – | – | 25.9 | 22.9
15 | ACGGUGGUCACAGGAUAUCCGGCCCGCGUGCUCGGAGAAGGGUGACUCAGAACCACAUGAGGAUCACCCAUGUGCCUUGCCGUA | 122 | 25.1 | – | –
16 | UGGUACUAGGGAGGAUAUGGGUAGAUACAUGAGGAUCACCCAUGUUUAAGAAUGCCGAGAGGCAACUAGAAGGCCCUAGUACCU | 549 | 319 | – | –
17 | ACAUGAGGAUCACCCAUGUUGAAUUAGGAUAUUUGACUGCGCAUGAGGUUCUCCCAUGUUCAACCGGAGAAGGGAUUAAUAAUU | 273 | 150 | – | –
18 | UACGUACAGAAGAACUCCGGAUCUAGAAGGGACAUGAGGAUCACCCAUGUACCGUUGAUUGCUUGUCAGGAUAUAGACCCGGCC | – | – | 6.07 | 14.2
19 | AAUAAACACACAGGAUAUAGCAUCGUCGGUAUGAACUUAAAGACGACGAUGCUAGAAGGGUGAACACAUGAGGAUCACCCAUGU | 232 | 39.1 | – | –
20 | CAUUAAUUAAUUAUAUUAAUUAUACAGGAUAUGUAACAUGAGGAUCACCCAUGUAUUCAAUGUAAACAGAAGGGUAUAUCUAGU | – | – | 14.6 | 13
21 | AAUAAAUAUAAAUUUUAUUUGUCGUAGGAUAUGGGUGACAUGAGGAUCACCCAUGUUGCAGACGACCAGAAGGGCGGCGGAUAU | 117 | 23.2 | – | –
22 | GUCAGCUCGUGAGGAUAUACAACACUGCUUCGGCAGUGUAUUAAGAGCACAUGAGGAUCACCCAUGUAGAAGGCACGAGCUGAU | – | – | 5.58 | 7.61
23 | AUCAGCUCGUCAGGAUAUCCGUCACUGCGUCAGCAGUGUGGUAAGAUCACAUGAGGAUCACCCAUGUAGAAGGGACGAGCUGAU | – | – | 6.08 | 6.5
24 | UUGGUUGUCGUAGGAUAUGUAGGAUAUUCCUACAUGAGGAUCACCCAUGUUAGCAUGGAAGAAGGACAGAAGGACGAUGACCAU | 1010 | 16.9 | – | –

Row | Sequence | apparent Kd [1] [nM] | apparent Kd [2] [nM] | apparent Kd [3] [nM] | apparent Kd [4] [nM]
25 | UAUUUAUAAUAUUUUAACAUGAGGAUCACCCAUGUCGCUAGACAGGAUAUAUUUUAUUUUUUUAAGUAGAAGGGUCAUAGAUUU | 75.1 | 96.9 | – | –
26 | AGCAUGUGAGGAUAUGUGACCCUCGUCCGAAGGAUGAGGGAAUAGAAGGCACAUGAGGAUCACCCAUGUGAUGA | – | – | 54.1 | 156
27 | ACGCUUUGGGAGAAGGUACGUUAAAUUUUUUCCACAUGAGGAUCACCCAUGUAAGGAUAUCCCAUCGUUAAAUAGUCUUCAGCA | – | – | 9.45 | 9.02
28 | GGGUACAUCGGAGGAUAUCAUGUAAAUACAUGAGGAUCACCCAUGUCGAUGGAGACAUCCGAGAUUGAGAAGGCCGAUGUACCG | 29.3 | 13.3 | – | –
29 | CACGUCCUCACAGGAUAUGCUGGACUUUGUCCAGCAGAAGGGUGAAAACAUGAGGAUCACCCAUGUAGGACGUGUAUAUUUAAU | 1020 | 125 | – | –
30 | CCCGUCAUCGAGAAGGCCUCAACAUGAGGAUCACCCAUGUUGUAAUAUGGGAGGAUAUCGAUGAUACAGCUACGUUUCGUAGGG | 17.3 | 6.33 | – | –
31 | GAAAGGGCAGGAUAUGCAUGUUGGCAAAAUUCUCAGCAAGAACAUGAGGAUCACCCAUGUAGAAGGGCCAACGG | – | – | 42.3 | 59.9
32 | AAAACAUGAGGAUCACCCAUGUAAAGAACGCUUAAUAGAUCUGAGGAUAUACUAGAAUUUACGUAGUAGAAGGCAGUGGGUACA | 31.3 | 25.3 | – | –
33 | GGCGGCGCGGGCCACCGCAGGACCAGAAGGACAUGAGGAUCACCCAUGUGGCAGAACAGGGCGGUGUAGGAUAUGGCAGGCUCG | – | – | 28.8 | 64.3
34 | ACAUACAUUCGAGGAUAUCGGUGAUUAAUAAUACGAGAAGGCGAUUUAAGGCAUAAAGCCUUAGACAUGAGGAUCACCCAUGUA | 97.9 | 43.8 | – | –
35 | UCGAAGAAUGCAGGAUAUACAUGAGGAUCACCCAUGUCACGGUCGGCUUCUGUAGAAGGGCACUUACCCAGGUAAAUUGCUUGG | – | – | 5.39 | 5.81
36 | GUGCCGAACCUAGGAUAUCUUAUCGGGUUCCGCCGUGGCUUAGCGACAUGAGGAUCACCCAUGUAAGAGAAGGAGGUGGCGGAG | – | – | 128 | 135
37 | GCACUGGAUGUAGGAUAUCAGGACGAUAAGUCCUGAGAAGGACAUGAGGAUCACCCAUGUAAACUCAACCAGUGCUAUAAUAUA | – | – | 15.2 | 22.8
38 | GUCAGCUCGUGAGGAUAUACAACACUGCUUCGGCAGUGUAUUAGGAUCACAUGAGGAUCACCCAUGUAGAAGGCACGAGCUGAU | – | – | 16.3 | 323
39 | CGGAUGUCAGGAUAUCGUGCAUACAACGAAAGUUCUAUGUGCGAGAAGGGACAUGAGGAUCACCCAUGUUAACG | – | – | 59.5 | 250
40 | AUGGUUGUCGUAGGAUAUGUAGGAUAUUCCUACAUGAGGAUCACCCAUGUUCGCAUGGAAGAAGGACAGAAGGACGAUGACCAA | 531 | 21.1 | – | –
41 | AAUAACAGAGGAUAUACUGUUUUAUGUGUUUAUUGUUUUGAACAUGAGGAUCACCCAUGUAGAAGGCUGAAUAA | – | – | 22.6 | 23.2
42 | UUUGUCGGAGUAGGAUAUCAAAUAGAGGGUGUAUGAGAAGGACUUAGACAUGAGGAUCACCCAUGUGUGGGUCGCCUCGAUCUC | – | – | 6.88 | 10.9
43 | GCGAGUAAAGCAGGAUAUCUAUUGUCUCUGUAACAUGAGGAUCACCCAUGUAGAGAAGGGCUUAGUCAUACACUUCGAACUCGC | – | – | 5.57 | 5.38
44 | AGUCGGAGCAGAGGAUAUACAUGAGGAUCACCCAUGUAAUAGGAUGAAGCCUGGAAACAGGCAAUGUAGAAGGCUGCUCCGACA | – | – | 60.1 | 589
45 | CCUAAGGACACAGGAUAUAGCGUGGUUGCUGGGCUCCAACGGCGAGCGGCGCUAGAAGGGUGACCACAUGAGGAUCACCCAUGU | 532 | 162 | – | –
46 | UGGUACUAGGGAGGAUAUGGGAAGAUACAUGAGGAUCACCCAUGUUUAAGAAUGCCGCGAGGCAACUAGAAGGCCCUAGUACCU | 398 | 19.6 | – | –
47 | UUCGCUAAGGUGUAGCGAGACUUGCAAGAAGGGUGAAGAACAUGAGGAUCACCCAUGUAAUCCUUACAGGAUAUUGCUUGACGA | 273 | 33.1 | – | –
